The values below come from ChEMBL document CHEMBL4699492, “Discovery of Novel Pyrazolo[3,4-b] Pyridine Derivatives with Dual Activities of Vascular Remodeling Inhibition and Vasodilation for the Treatment of Pulmonary Arterial Hypertension” (J Med Chem, 2020).

Activity calls are given as the source filed them. No cut-off for these calls is given here.

The target in experiment [1] is cGMP-specific 3',5'-cyclic phosphodiesterase (Homo sapiens) (UniProt O76074). To be noted: dose 2.0 nM, time 15.0 min.
The nature of experiment [2]: Antiproliferative activity against HLF1 cells assessed as reduction in TGFbeta-induced cell proliferation measured after 48 hrs by CCK8 assay. It counts as functional, cell-based. Particulars: Homo sapiens, HLF1, 48 h. The procedure, abridged: (§1)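 HPASMCs grown in high-glucose D-MEM with 20% FBS and HLF1 in D-MEM/F-12 (1:1) with 10% FBS. Cells stimulated with TGF-β (10 ng/mL) at 37 °C, 5% CO2, then exposed to a concentration range for 48 h. CCK-8 added for 4 h and absorbance read at 490 nm. IC50 derived from the curves.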
For orientation: Tetrazolium assays rely on reduction of a dye to a coloured formazan, in cell work by metabolically active cells.

For experiment [3], the system named is Rattus norvegicus. Nature of the experiment: Inhibition of vascular remodeling activity in Sprague-Dawley rat model of hypoxia-induced pulmonary artery hypertension assessed as decrease in ratio of RV/tibial length at 10 mg/kg, po administered daily for 2 weeks. It counts as functional, organism-based.
For experiment [4], the system named is Pulmonary Artery Smooth Muscle Cells. Nature of the experiment: Stimulation of sGC in HPASMC assessed as increase in intracellular cGMP level measured after 1 hr in absence of PDE5 inhibitor IBMX and presence of sGC inhibitor ODQ by cGMP-d2/europium cryptate reagent based HTRF assay. Particulars: Homo sapiens, filed as activator. It counts as tissue-based. In short, it runs like this: (§2)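 HPASMCs were suspended at 100,000 cells/mL in PBS with 0.2% BSA, with or without 10 µM ODQ. Compounds were added as a 6-point, 10-fold dilution series; the top 2× stock was 200 µM. Incubation was 1 h at room temperature, in triplicate. cGMP-d2 in lysis buffer and europium cryptate were then added for 1 h before HTRF reading. Three independent experiments.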

The test system is the same in experiment [5]. Nature of the experiment: Stimulation of sGC in HPASMC assessed as increase in intracellular cGMP level at 100 uM measured after 1 hr in presence of PDE5 inhibitor IBMX by cGMP-d2/europium cryptate reagent based HTRF assay relative to control. Particulars: Homo sapiens, filed as activator. It counts as tissue-based. In short, it runs like this:
as §2
(In TR-FRET formats the signal depends on donor and acceptor labels being close together.)

In experiment [6] the test system is Rattus norvegicus. Nature of the experiment: Inhibition of vascular remodeling activity in Sprague-Dawley rat model of hypoxia-induced pulmonary artery hypertension assessed as right ventricular systolic pressure at 10 mg/kg, po administered daily for 2 weeks by catheter method (reference value: 26.2 mmHg). It counts as functional.
The test system of experiment [7] is Aorta. Nature of the experiment: Vasodilating activity in Sprague-Dawley rat aortic rings assessed as reduction in phenylephrine-induced contractions. It counts as functional, tissue-based. The procedure, abridged: (§3)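 Thoracic aorta from male SD rats (250-280 g) anesthetized with chloral hydrate, cut into 4 mm rings. Rings held in Krebs-Henseleit at 37 °C gassed with 95% O2/5% CO2, under 2 g resting tension, equilibrated 60 min, and precontracted with 10^-7 M phenylephrine. Cumulative concentrations of 3×10^-9 to 10^-6 M (final) applied. Percent relaxation of the initial contraction taken at 1 µM, and EC50 derived.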

Experiment [8] deals with T1, AMP-activated protein kinase, AMPK (Homo sapiens) (UniProt P54646+O43741+P54619+Q9UGJ0+Q9Y478+Q13131+Q9UGI9). Nature of the experiment: Inhibition of AMPK in TGFbeta-induced HPASMC assessed as reduction in cell migration measured after 24 hrs by wound healing assay. To be noted: Pulmonary Artery Smooth Muscle Cells, dose microM 5-10, time 24.0 hrs. It counts as tissue-based. In short, it runs like this:
(§4)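 Wound-healing assay. 5 × 10^4 cells were seeded per well and grown 24 h to near confluence. The monolayer was scratched with a pipette tip and washed with PBS. Cells were then kept in 1% FBS medium with TGF-β (10 ng/mL) or under hypoxia (1% O2, 5% CO2, 94% N2), alone or with compound. Migration ran 24 h at 37 °C, imaged at 0 and 24 h. Mean ± SD from three independent experiments.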

Experiment [9] addresses T1, AMP-activated protein kinase, AMPK (Homo sapiens). The experiment can be described thus: Inhibition of AMPK in TGFbeta-induced HLF1 cells assessed as reduction in cell migration measured after 24 hrs by wound healing assay. To be noted: dose microM 5-10, time 24.0 hrs. It counts as cell-based. In short, it runs like this: as §4
In experiment [10] the test system is Rattus norvegicus. Nature of the experiment: Inhibition of vascular remodeling activity in Sprague-Dawley rat model of hypoxia-induced pulmonary artery hypertension assessed as reduction in alpha-SMA expression in lungs at 10 mg/kg, po administered daily for 2 weeks by Western blot analysis. It counts as functional, organism-based. In short, it runs like this: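 Lungs came from hypoxic SD rats (10% O2, 4 weeks) dosed orally at 10 mg/kg daily for 14 days. Tissue was homogenised in RIPA buffer with protease and phosphatase inhibitors. 30 µg of protein was run on 10% SDS-PAGE and transferred to PVDF. Blots were probed overnight at 4 °C with anti-α-SMA (1:1000) and anti-β-actin (1:2000) and detected by fluorescence.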
Background: In western blotting, separated proteins are transferred to a membrane and probed.

The test system of a further experiment is HLF1. Nature of the experiment: Antiproliferative activity against HLF1 cells measured after 48 hrs under hypoxic condition by CCK8 assay. It counts as functional, cell-based. To be noted: Homo sapiens. The procedure, abridged:
(§5)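 HPASMCs were grown in high-glucose D-MEM with 20% FBS, and HLF1 in D-MEM/F-12 (1:1) with 10% FBS. Cells were seeded for exponential growth, then exposed to a range of compound concentrations for 48 h at 37 °C under hypoxia (1% O2, 5% CO2, 94% N2). CCK-8 was added for 4 h and absorbance read at 490 nm. IC50 came from dose-response curves averaged over three independent experiments.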

The target of experiment [11] is T1, AMP-activated protein kinase, AMPK (Homo sapiens). The experiment can be described thus: Inhibition of AMPK in hypoxia-induced HLF1 cells assessed as reduction in cell migration measured after 24 hrs by wound healing assay. It counts as cell-based. To be noted: dose microM 5-10, time 24.0 hrs. The procedure, abridged:
as §4

A further experiment is filed under the species Homo sapiens. Nature of the experiment: Inhibition of CaMKKbeta phosphorylated recombinant human AMPK alpha1/beta1/gamma1 using 1-biotin as substrate incubated for 60 mins by HTRF assay. Particulars: time 1.0 hrs. The procedure, abridged: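 Kinase reaction with 0.16 µM STK substrate 1-biotin, 0.8 mmol DTT, 4 mmol MgCl2, 4 µM ATP and compound, started by adding 1 ng/µl CaMKKβ-prephosphorylated AMPK (α1β1γ1). Ran 1 h at 37 °C, then Eu3+-cryptate STK antibody plus 57.5 nmol/L XL-665 for 1 h at room temperature. Activity read as the 665/620 ratio ×10000. Curves averaged from three independent experiments.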

In experiment [12] the test system is Pulmonary Artery Smooth Muscle Cells. Nature of the experiment: Stimulation of sGC in HPASMC assessed as increase in intracellular cGMP level at 100 uM measured after 1 hr in absence of PDE5 inhibitor IBMX by cGMP-d2/europium cryptate reagent based HTRF assay relative to control. It counts as tissue-based. Particulars: Homo sapiens. In short, it runs like this: as §2

Experiment [13] relates to Rattus norvegicus. Nature of the experiment: Inhibition of vascular remodeling activity in Sprague-Dawley rat model of hypoxia-induced pulmonary artery hypertension assessed as increase in body weight at 10 mg/kg, po administered daily for 2 weeks. It counts as functional, organism-based.
Experiment [14] concerns Aorta. Nature of the experiment: Vasodilating activity in Sprague-Dawley rat aortic rings assessed as reduction in phenylephrine-induced contractions at 1 uM relative to control. It counts as functional. In short, it runs like this: as §3
The subject of experiment [15] is Pulmonary Artery Smooth Muscle Cells. The experiment can be described thus: Stimulation of sGC in HPASMC assessed as increase in intracellular cGMP level at 100 uM measured after 1 hr in presence of PDE5 inhibitor IBMX and sGC inhibitor ODQ by cGMP-d2/europium cryptate reagent based HTRF assay. It counts as tissue-based. To be noted: Homo sapiens. In short, it runs like this:
as §2

Experiment [16] has as its system Rattus norvegicus. The experiment can be described thus: Inhibition of vascular remodeling activity in Sprague-Dawley rat model of hypoxia-induced pulmonary artery hypertension assessed as weight ratio of right ventricle/left ventricle plus septum at 10 mg/kg, po administered daily for 2 weeks (reference value: 0.63). It counts as functional.
Experiment [17] deals with Pulmonary Artery Smooth Muscle Cells. Nature of the experiment: Antiproliferative activity against HPASMC measured after 48 hrs under hypoxic condition by CCK8 assay. It counts as functional, tissue-based. Particulars: Homo sapiens. In short, it runs like this:
as §5

For experiment [18], the target named is T1, AMP-activated protein kinase, AMPK (Homo sapiens). The experiment can be described thus: Inhibition of AMPK in hypoxia-induced HPASMC assessed as reduction in cell migration measured after 24 hrs by wound healing assay. It counts as tissue-based. To be noted: Pulmonary Artery Smooth Muscle Cells, dose microM 5-10, time 24.0 hrs. The procedure, abridged: as §4

Experiment [19] has as its system Rattus norvegicus. The experiment can be described thus: Inhibition of vascular remodeling activity in Sprague-Dawley rat model of hypoxia-induced pulmonary artery hypertension assessed as reduction in pulmonary artery medial thickness at 10 mg/kg, po administered daily for 2 weeks by H and E staining based digital microscopic analysis. It counts as functional, organism-based. The procedure, abridged: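 Hypoxia model in male SD rats (10% O2, 4 weeks) with oral dosing at 10 mg/kg daily for 14 days in 0.5% CMC-Na. Paraffin-embedded lung tissue was cut into 5 µm sections and stained with H&E. Pulmonary artery medial thickness was quantified, n = 5/group.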

For experiment [20], the system named is Pulmonary Artery Smooth Muscle Cells. Nature of the experiment: Stimulation of sGC in HPASMC assessed as increase in intracellular cGMP level measured after 1 hr in absence of PDE5 inhibitor IBMX and sGC inhibitor ODQ by cGMP-d2/europium cryptate reagent based HTRF assay. It counts as tissue-based. To be noted: Homo sapiens, filed as activator. In short, it runs like this: as §2

A short description of experiment [21]: Antiproliferative activity against HPASMC assessed as reduction in TGFbeta-induced cell proliferation measured after 48 hrs by CCK8 assay. It counts as functional, tissue-based. Particulars: Homo sapiens, Pulmonary Artery Smooth Muscle Cells. In short, it runs like this:
as §1

With `CCCc1nn(C)c2c(=O)[nH]c(-c3cc(S(=O)(=O)N4CCN(C)CC4)ccc3OCC)nc12`, the inhibition (in general, the share of the control response that was lost under treatment) in [1] came out at 54.9%.
Turning to `COC(=O)N(C)c1c(N)nc(-c2nn(Cc3ccccc3F)c3ncccc23)nc1N` [RIOCIGUAT], the half-inhibitory concentration (IC50) in experiment [2] and in experiment [21] was greater than 100 µM each time. In addition, the inhibition result with Rattus norvegicus [3], in the experiment on Rattus norvegicus [10], with Rattus norvegicus [13] and with Rattus norvegicus [19] was “Active” each time. Moreover, the outcome (in experiment [4]; in the experiment on HLF1; in experiment [17]; in experiment [20]) was Active. Moreover, the values for the Activity (in experiment [5]; with Rattus norvegicus [6]; in [12]) were 50%, 22.3 mmHg and 5%, respectively. Further, in the experiment on Aorta [7], the EC50 (as a rule, the midpoint of the concentration-response curve) stood at 0.18 µM. Further, the inhibition result in experiment [8], in experiment [9], in [11] and in [18] was “Dose-dependent effect” in each case. In addition, in the experiment listed under Homo sapiens, the inhibition entry is “inactive”. In addition, the maximum response (Emax) (as a rule, the maximal effect, on the per cent scale that the assay sets) at 1 µM with Aorta [14] is 93.6%. For the same compound, the outcome in experiment [15] was inactive. For the same compound, the Ratio in the experiment on Rattus norvegicus [16] is 0.44.
